# Bioassay records: PubChem, Sanford-Burnham Center for Chemical Genomics
# Sampled rows, rich in hits. Any-hit rate of the full collection: about 1.7%.
# LMPTP inh: blocks human LMPTP phosphatase; 360,000 compounds, 0.22% hits; P24666; AID 651560; inhibition, % at 20 µM; recombinant LMPTP-A, OMFP fluorogenic substrate, fluorescence intensity;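 active means compounds that cut the enzyme signal by at least half of the control window in the single-dose screen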;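 further: plate controls were DMSO wells with enzyme plus substrate for no effect and substrate without enzyme for full effect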
#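 Assay system: LMPTP-A, protein tyrosine phosphatase of low molecular weight / Medium: pH 6.0 Bis-Tris buffer with DTT and Triton X-100 / Schedule: 50 min enzyme reaction at room temperature, protected from light / Measured by: endpoint fluorescence intensity from OMFP dephosphorylation / Read-out basis: % inhibition relative to no-enzyme and uninhibited control wells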
# Scp-1 inhibitor: Scp-1 (human) phosphatase inhibition. Q9GZU7. Recombinant Scp1, phosphopeptide, malachite green phosphate absorbance. inhibition, % at 20 µM. 340,000 compounds, 0.88% hits. AID 493091;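 active means inhibition above about 50% at 20 µM, limit read from the data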;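 further: plate controls were DMSO wells with enzyme for no effect and wells lacking enzyme for full effect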
#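 Material: truncated SCP-1 phosphatase (76-261aa) / Buffer or medium: 50 mM Tris acetate pH 5.5, 0.005% Tween-20, 10 mM MgCl2 / Compound dosing: one concentration, 20 µM, with 1.0% DMSO / Incubation: 45 min room-temperature reaction, 5 min colour, 30 min stabiliser / Detection: colorimetric free-phosphate detection, absorbance 630 nm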
# SUMO1-SIM PPI: modulators of human SUMO1-mediated protein-protein interactions | SUMO1 binding to a labelled peptide, TR-FRET, 1 h | 360,000 compounds, 0.33% hits | inhibition, % at 20 µM; in the data active means inhibition above about 37%
# STEP inh: STEP (human) phosphatase inhibition; AID 588621; inhibition, % at 20 µM; P54829; recombinant STEP, OMFP fluorogenic substrate, fluorescence; 360,000 compounds, 0.25% hits;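 active means inhibition at 20 µM, scaled per plate between control wells, above about 37%, limit read from the data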;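 further: 0% = DMSO with enzyme and substrate and 100% = substrate only without enzyme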
#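 material = STEP tyrosine phosphatase | reagent = fluorogenic phosphatase substrate OMFP at 25 µM final | doses = single compound dose of 20 µM, 1% DMSO final | schedule = 20 min reaction, room temperature, in the dark | measured by = fluorescence, 480/540 nm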
# DNMT1 block: blocks human DNA methyltransferase DNMT1 | 360,000 compounds, 0.83% hits | DNMT1 molecular beacon, Hinp1I cleavage, fluorescence | inhibition (reported as % activation of signal), % at 10 µM; in the data active means inhibition above about 50%
# Target sequence (P26358 504-1616 limits assumed): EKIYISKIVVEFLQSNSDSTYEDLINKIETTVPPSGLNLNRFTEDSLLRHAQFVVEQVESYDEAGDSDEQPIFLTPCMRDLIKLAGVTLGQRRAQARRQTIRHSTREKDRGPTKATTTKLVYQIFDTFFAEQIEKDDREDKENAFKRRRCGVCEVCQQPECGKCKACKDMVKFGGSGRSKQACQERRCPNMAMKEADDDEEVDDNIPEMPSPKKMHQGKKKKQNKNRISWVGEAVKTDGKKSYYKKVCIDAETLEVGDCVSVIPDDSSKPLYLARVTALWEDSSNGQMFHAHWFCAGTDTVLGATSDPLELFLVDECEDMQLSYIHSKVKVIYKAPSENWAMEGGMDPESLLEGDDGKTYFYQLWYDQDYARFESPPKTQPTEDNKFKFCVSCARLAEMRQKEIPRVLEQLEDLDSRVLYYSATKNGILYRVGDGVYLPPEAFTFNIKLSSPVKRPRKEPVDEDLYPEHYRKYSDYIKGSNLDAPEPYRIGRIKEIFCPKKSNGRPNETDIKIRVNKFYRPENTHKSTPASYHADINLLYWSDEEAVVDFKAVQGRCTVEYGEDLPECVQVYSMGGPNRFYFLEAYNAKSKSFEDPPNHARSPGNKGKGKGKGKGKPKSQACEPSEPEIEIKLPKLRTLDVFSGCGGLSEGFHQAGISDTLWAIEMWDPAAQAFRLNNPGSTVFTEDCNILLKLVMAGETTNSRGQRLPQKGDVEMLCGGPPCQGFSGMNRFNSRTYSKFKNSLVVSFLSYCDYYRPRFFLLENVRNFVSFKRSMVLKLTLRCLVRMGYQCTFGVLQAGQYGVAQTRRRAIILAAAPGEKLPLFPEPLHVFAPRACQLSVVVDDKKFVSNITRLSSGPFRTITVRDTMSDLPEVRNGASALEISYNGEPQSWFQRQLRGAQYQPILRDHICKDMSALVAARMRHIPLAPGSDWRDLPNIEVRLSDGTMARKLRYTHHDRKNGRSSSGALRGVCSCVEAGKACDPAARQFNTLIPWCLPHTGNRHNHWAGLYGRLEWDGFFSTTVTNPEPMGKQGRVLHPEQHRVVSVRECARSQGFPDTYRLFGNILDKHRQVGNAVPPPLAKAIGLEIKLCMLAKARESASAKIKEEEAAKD
# Numbers without * were called inactive; / = no result shown.
SMILES,LMPTP inh,Scp-1 inhibitor,SUMO1-SIM PPI,STEP inh,DNMT1 block
Cc1cccc(Nc2c(O)nc[nH]c2=O)c1,0,-8,0,-1,-4
COc1ccc(C(=O)N/N=C(\C)c2ccc(NC(=O)Cc3ccccc3)cc2)c(OC)c1,0,-2,47*,1,5
Nc1nc(=S)c2ncn(C3OC(CO)CC3O)c2[nH]1 (centres undefined),-2,-13,-1,-3,5
CC(=O)Nc1ccc(C(=O)Nc2cccc(-c3cnc4ccccc4n3)c2)cc1,40,21,49*,15,34
Cc1ccc(CNC(=O)c2cc3c(=O)n4ccccc4nc3n(Cc3ccco3)c2=N)cc1,15,10,-7,5,21
Cc1ccccc1NC1=C/C(=N\S(=O)(=O)c2ccc(C(=O)O)cc2)c2ccccc2C1=O,9,2,69*,20,72*
CC(=O)c1cccc(NC(=O)COc2ccc3oc(=O)cc(C)c3c2)c1,1,1,7,-2,1
O=C(O)c1ccccc1NS(=O)(=O)c1cccc(-n2sc3ccccc3c2=O)c1,-1,95*,30,8,4
CC(C)C(=O)Nc1ccc(C(=O)N/N=C/C2CC3C=CC2C3)cc1 (centres undefined),-1,-3,40*,1,3
COc1ccc(Cc2nnc(SC)[nH]c2=O)cc1OC,-1,-5,42*,1,1
O=C(Nc1ccc2oc(=O)ccc2c1)c1ccc(-c2cccc([N+](=O)[O-])c2)o1,54*,32,75*,28,22
C[C@@H]1CN(S(=O)C(C)(C)C)[C@@H](CCO)/C1=C\CCO (some centres undefined),0,0,-5,-1,-3
C=CC[C@@H](CC(=O)N[C@H](CO)Cc1ccccc1)C(=O)N[C@@H](COC(=O)[C@@H](CC=C)CC(=O)OC(C)(C)C)Cc1ccccc1,0,-4,-1,2,-3
O=C(CSc1ccc(Cl)cc1)c1ccco1,20,73*,3,11,98*
N=C(N)c1ccc(OCCCCCOc2ccc(C(=N)N)cc2)cc1,58*,-9,-65,-3,20
Cc1nc(S/C(=C\c2ccc(OCc3ccccc3Cl)cc2)C(=O)O)n[nH]1,-2,11,5,2,-5
CC(C)CC1C(=O)N(Cc2cn(CCC3OCCO3)nn2)CCS(=O)(=O)N1Cc1ccc(-c2ccncc2)cc1 (centres undefined),0,/,2,0,-4
CCOc1ccccc1NC(=O)CCc1nnc2ccc(N3CCC(C)CC3)nn12,-2,-5,4,1,98*
CN(C)c1ccc(NC(=S)NC(=O)/C=C/c2ccc(Cl)cc2)cc1,0,-2,-4,2,17
Cc1cc(-c2csc(NC(=O)c3ccc(=O)[nH]c3)n2)c(C)n1Cc1ccco1,63*,-9,78*,11,74*
COc1ccc(NS(=O)(=O)c2cccc(C(=O)NN=Cc3cc(Br)c(O)c(Br)c3)c2)cc1,7,-15,-2,3,-3
COC(=O)c1cccc(NC(=O)Cc2coc3cc(OC)ccc23)c1,1,-10,1,-3,-4
CC1Sc2ccc(S(=O)(=O)N3CCC(C(=O)Nc4ccc(Cl)cc4)CC3)cc2NC1=O (centres undefined),4,-16,6,-2,-8
O=C(NCc1ccccc1)c1ccc2nc(-c3ccco3)c(-c3ccco3)nc2c1,75*,84*,41*,9,102*
Nc1ccccc1C(=O)N1O[C@@H]2C=C[C@H]1CC2,0,1,1,0,1
SMILES,LMPTP inh,Scp-1 inhibitor,SUMO1-SIM PPI,STEP inh,DNMT1 block
Cc1ccc(/C=C2\SC(=S)N(CCCC(=O)Nc3cccc(C(=O)O)c3)C2=O)cc1,2,40,-10,7,2
CN(C)c1ccc(/C=C2/SC(=O)N(CCN=C3NS(=O)(=O)c4ccccc43)C2=O)cc1,1,-3,41*,-1,-26
CCN(c1ccc(C(=O)CSc2nnc(C3CC3)n2C2CC2)cc1)S(C)(=O)=O,-2,-6,-3,1,0
O=C(NCCc1c[nH]c2ccccc12)c1ccc2c(c1)OCO2,0,-10,0,3,-2
CCc1nn(C(CC)C(=O)NCCc2ccc(OC)cc2OC)c(=O)c2cc3occc3n12 (centres undefined),2,1,0,0,-2
Cn1cnc2c1c(=O)n(Cc1cccc(Br)c1)c(=O)n2C,-2,-7,5,-2,-1
CCOC(=O)C1=C(C)N(CCCC(=O)O)C(=O)NC1C(CC)CC (centres undefined),0,-6,2,5,1
Cc1coc2c1C(=O)C(=O)c1c-2ccc2c(C)cccc12,22,38,22,14,95*
CCCCCCCCCCCCCCCC(O)C[N+](C)(C)CCO (centres undefined),-3,82*,-176,4,1
Cc1noc(C)c1NC(=O)N(C)C[C@H]1Oc2ccc(NC(=O)Cc3ccccc3)cc2C(=O)N([C@H](C)CO)C[C@@H]1C,-2,0,-3,-2,1
N#CC1(NC(=O)COC(=O)c2cc(O)c3ccccc3c2O)CCCCC1,2,85*,-9,0,-20
Cn1c(N)c(C(=O)COC(=O)c2ccc3c(c2)C(=O)N(c2ccc(Cl)cc2)C3=O)c(=O)n(C)c1=O,3,-3,64*,1,37
CN(C)CCNC(=O)c1cccc(-c2cnc3c(NC=O)cc(-c4cccs4)cn23)c1,-2,/,51*,4,-5
Oc1ccc(/C=N/NC(=S)Nc2cccnc2)c(O)c1O,84*,6,81*,16,3
CCn1cc(C(=O)O)c(=O)c2cnc(N3CCN(C(=S)NC(=O)c4ccccc4Cl)CC3)nc21,/,-7,/,/,/
COc1ccc(NS(=O)(=O)c2ccc3c(c2)[C@H]2C=CC[C@H]2[C@@H](c2ccc(C(=O)O)cc2)N3)cc1,4,14,53*,3,87*
CC1CCN(C(=O)CSc2nnc(-c3ccccc3F)o2)CC1,-1,-4,54*,2,0
CCc1ccc2[nH]c3nc(N/N=C/c4ccc(O)cc4O)nnc3c2c1,1,-3,11,1,62*
Cn1cnnc1SCC(=O)Nc1ccc(OCc2ccccc2)cc1,2,-4,67*,1,-10
O=[N+]([O-])c1ccc(Cl)c(S(=O)(=O)Nc2ccc(-c3ccc(N4CCOCC4)nn3)cc2)c1,1,7,-28,-1,2
O=C(CSc1nc(=O)[nH]c2c1CCCC2)Nc1ccc(F)cc1F,1,4,-5,-1,5
CN(C)S(=O)(=O)c1cccc(NC(=O)c2ccc3c(c2)S(=O)(=O)N=C2CCCCCN23)c1,0,/,-3,1,-2
Cc1cccc(OCC(=O)N=Nc2c(O)[nH]c3ccc([N+](=O)[O-])cc23)c1,/,-6,/,/,/
COc1ccc(CCNC(=O)c2cc3c(=O)n4ccccc4nc3n(Cc3ccco3)c2=N)cc1OC,23,7,10,1,8
C/C(=N\Nc1cc(C)nc(-c2ccccc2)n1)c1cccc([N+](=O)[O-])c1,2,-1,48*,-2,10
CC1Cc2cc(/C(O)=C3/C(=O)C(=O)N(CC4CCCO4)C3c3ccco3)ccc2O1 (centres undefined),0,19,-1,3,50*
CCCCC1(C)OC(=O)C(=Cc2ccc(SC)cc2)C(=O)O1 (centres undefined),0,3,4,-1,6
CCc1ccccc1NC(=O)c1ccc2nc(N3CCOCC3)sc2c1,0,10,-2,0,-1
